In ChEMBL document CHEMBL4014329, “Selective Inhibition of Escherichia coli RNA and DNA Topoisomerase I by Hoechst 33258 Derived Mono- and Bisbenzimidazoles” (J Med Chem, 2017):
Converted amounts (≈) assume the structure as drawn. The source made the active and inactive calls. No cut-off for these calls is given here.

Experiments:
[1] = tested on: Pseudomonas aeruginosa; assay: Antibacterial activity against Pseudomonas aeruginosa ATCC 27853 after 24 hrs by microbroth dilution method; format: functional; conditions: ATCC 27853, 24 h
Outline: (§1)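 Microbroth dilution per CLSI guidelines. Organisms grown in Mueller−Hinton broth at 37 °C with shaking to log phase, pelleted, resuspended in 0.85% saline to OD625 0.1. Final inoculum 5 × 10^5 CFU/mL; triplicate; 24 h at 37 °C. OD625 read; MIC = lowest concentration completely inhibiting growth versus untreated controls.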

[2] = tested on: Staphylococcus aureus; assay: Antibacterial activity against methicillin-resistant Staphylococcus aureus 33591 after 24 hrs by microbroth dilution method; format: functional; conditions: Staphylococcus aureus, 33591, 24 h
Outline: (§2)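 Mueller-Hinton broth cultures grown at 37 °C with shaking to log phase, pelleted, resuspended in 0.85% saline to OD625 0.1. Broth microdilution per CLSI guidelines, final inoculum 5 × 10^5 CFU/mL, in triplicate, 24 h at 37 °C. Growth read as OD625. MIC is the lowest concentration giving complete growth inhibition versus untreated controls.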

[3] = tested on: Enterococcus faecium; assay: Antibacterial activity against Enterococcus faecium BM4105RF after 24 hrs by microbroth dilution method; format: functional; outline: as §2
[4] = tested on: Enterococcus faecalis; assay: Antibacterial activity against Enterococcus faecalis ATCC 29212 after 24 hrs by microbroth dilution method; format: functional; conditions: ATCC 29212, 24 h; outline: as §1
[5] = tested on: Klebsiella pneumoniae; assay: Antibacterial activity against Klebsiella pneumoniae NR15410 after 24 hrs by microbroth dilution method; format: functional; conditions: NR15410, 24 h; outline: as §1
[6] = Binding affinity to dA60.dT60 B-DNA duplex (unknown origin) assessed as induction of biphasic transition at <5 uM by UV-vis spectrophotometric analysis
[7] = tested on: Acinetobacter baumannii; assay: Antibacterial activity against Acinetobacter baumannii ATCC 19606 after 24 hrs by microbroth dilution method; format: functional; conditions: ATCC 19606 = CIP 70.34 = JCM 6841, 24 h; outline: as §1
[8] = tested on: Staphylococcus epidermidis; assay: Antibacterial activity against Staphylococcus epidermidis ATCC 12384 after 24 hrs by microbroth dilution method; format: functional; conditions: ATCC 12384, 24 h; outline: as §1
[9] = tested on: Escherichia coli; assay: Antibacterial activity against Escherichia coli ATCC 25922 after 24 hrs by microbroth dilution method; format: functional; conditions: ATCC 25922, 24 h; outline: as §1
[10] = tested on: Escherichia coli; assay: Antibacterial activity against Escherichia coli K-12 after 24 hrs by microbroth dilution method; format: functional; conditions: K-12, 24 h; outline: as §1
[11] = tested on: Staphylococcus aureus; assay: Antibacterial activity against Staphylococcus aureus ATCC 29213 after 24 hrs by microbroth dilution method; format: functional; conditions: ATCC 29213, 24 h; outline: as §1
[12] = tested on: Staphylococcus aureus; assay: Antibacterial activity against methicillin-resistant Staphylococcus aureus A960649 after 24 hrs by microbroth dilution method; format: functional; conditions: A960649, 24 h; outline: as §2
[13] = tested on: Shigella flexneri; assay: Antibacterial activity against Shigella flexneri 2457NR517 after 24 hrs by microbroth dilution method; format: functional; conditions: 2457NR517, 24 h; outline: as §2
[14] = tested on: Staphylococcus aureus; assay: Antibacterial activity against Staphylococcus aureus ATCC 33591 after 24 hrs by microbroth dilution method; format: functional; conditions: ATCC 33591, 24 h; outline: as §1
[15] = tested on: Enterobacter cloacae; assay: Antibacterial activity against Enterobacter cloacae ATCC 13047 after 24 hrs by microbroth dilution method; format: functional; conditions: ATCC 13047, 24 h; outline: as §1
[16] = Binding affinity to dA60.dT60 B-DNA duplex (unknown origin) assessed as change in melting temperature at 10 uM by UV-vis spectrophotometric analysis
Outline: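 UV melting of dA60·dT60 at 1 μM/duplex with compound at 10 μM. Buffer 10 mM sodium cacodylate, 0.1 mM EDTA, 100 mM NaCl, pH 7.0; duplex pre-annealed from 95 °C. Compound stocks in DMSO diluted into buffer. Heating at 0.2 °C/min, monitored at 260 nm, points every 1.0 °C; Tm taken from derivatives.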

[17] = tested on: Citrobacter freundii; assay: Antibacterial activity against Citrobacter freundii 4747CFAA after 24 hrs by microbroth dilution method; format: functional; outline: as §1

SMILES: CN1CCN(c2ccc3nc(-c4ccc(OCCCNC(=O)OC(C)(C)C)cc4)[nH]c3c2)CC1
- MIC [1]: 16 µg/mL (≈ 34.4 µM)
- MIC [2]: > 32 µg/mL
- MIC [3]: > 32 µg/mL
- MIC [4]: 16 to 32 µg/mL (≈ 34.4 to 68.7 µM)
- MIC [5]: > 32 µg/mL
- Activity [6]: Active
- MIC [7]: > 32 µg/mL
- MIC [8]: > 32 µg/mL
- MIC [9]: 16 µg/mL (≈ 34.4 µM)
- MIC [10]: 16 µg/mL (≈ 34.4 µM)
- MIC [11]: 16 to 32 µg/mL (≈ 34.4 to 68.7 µM)
- MIC [12]: > 32 µg/mL
- MIC [13]: > 32 µg/mL
- MIC [14]: 16 to 32 µg/mL (≈ 34.4 to 68.7 µM)
- MIC [15]: > 32 µg/mL
- ΔTm [16]: 1 °C
- MIC [17]: > 32 µg/mL

SMILES: CN1CCN(c2ccc3nc(-c4ccc(OCc5cn(CCN=[N+]=[N-])nn5)cc4)[nH]c3c2)CC1
- MIC [1]: 16 µg/mL (≈ 34.9 µM)
- MIC [2]: > 32 µg/mL
- MIC [3]: > 32 µg/mL
- MIC [4]: 16 to 32 µg/mL (≈ 34.9 to 69.8 µM)
- MIC [5]: > 32 µg/mL
- Activity [6]: Active
- MIC [7]: > 32 µg/mL
- MIC [8]: > 32 µg/mL
- MIC [9]: 16 µg/mL (≈ 34.9 µM)
- MIC [10]: 16 µg/mL (≈ 34.9 µM)
- MIC [11]: 16 to 32 µg/mL (≈ 34.9 to 69.8 µM)
- MIC [12]: > 32 µg/mL
- MIC [13]: > 32 µg/mL
- MIC [14]: 16 to 32 µg/mL (≈ 34.9 to 69.8 µM)
- MIC [15]: > 32 µg/mL
- ΔTm [16]: 1.2 °C
- MIC [17]: > 32 µg/mL

SMILES: COC(=O)c1cc(N2CCN(C)CC2)cc2[nH]c(-c3ccc(O)cc3)nc12
- MIC [1]: 16 µg/mL (≈ 43.7 µM)
- MIC [2]: > 32 µg/mL
- MIC [3]: > 32 µg/mL
- MIC [4]: 16 to 32 µg/mL (≈ 43.7 to 87.3 µM)
- MIC [5]: > 32 µg/mL
- Activity [6]: Active
- MIC [7]: > 32 µg/mL
- MIC [8]: > 32 µg/mL
- MIC [9]: 16 µg/mL (≈ 43.7 µM)
- MIC [10]: 16 µg/mL (≈ 43.7 µM)
- MIC [11]: 16 to 32 µg/mL (≈ 43.7 to 87.3 µM)
- MIC [12]: > 32 µg/mL
- MIC [13]: > 32 µg/mL
- MIC [14]: 16 to 32 µg/mL (≈ 43.7 to 87.3 µM)
- MIC [15]: > 32 µg/mL
- ΔTm [16]: 0 °C
- MIC [17]: > 32 µg/mL

SMILES: Oc1ccc(-c2nc3ccccc3[nH]2)cc1
- MIC [1]: 16 µg/mL (≈ 76.1 µM)
- MIC [2]: > 32 µg/mL
- MIC [3]: > 32 µg/mL
- MIC [4]: 16 µg/mL (≈ 76.1 µM)
- MIC [5]: > 32 µg/mL
- Activity [6]: Active
- MIC [7]: 16 to 32 µg/mL (≈ 76.1 to 152 µM)
- MIC [8]: > 32 µg/mL
- MIC [9]: 16 µg/mL (≈ 76.1 µM)
- MIC [10]: 16 µg/mL (≈ 76.1 µM)
- MIC [11]: 16 to 32 µg/mL (≈ 76.1 to 152 µM)
- MIC [12]: > 32 µg/mL
- MIC [13]: > 32 µg/mL
- MIC [14]: 16 to 32 µg/mL (≈ 76.1 to 152 µM)
- MIC [15]: > 32 µg/mL
- ΔTm [16]: 0 °C
- MIC [17]: > 32 µg/mL

SMILES: CN1CCN(c2ccc3nc(-c4ccc(OCCN=[N+]=[N-])cc4)[nH]c3c2)CC1
- MIC [1]: 16 µg/mL (≈ 42.4 µM)
- MIC [2]: > 32 µg/mL
- MIC [3]: > 32 µg/mL
- MIC [4]: 16 to 32 µg/mL (≈ 42.4 to 84.8 µM)
- MIC [5]: > 32 µg/mL
- Activity [6]: Active
- MIC [7]: > 32 µg/mL
- MIC [8]: > 32 µg/mL
- MIC [9]: 16 µg/mL (≈ 42.4 µM)
- MIC [10]: 16 µg/mL (≈ 42.4 µM)
- MIC [11]: ≥ 32 µg/mL
- MIC [12]: > 32 µg/mL
- MIC [13]: > 32 µg/mL
- MIC [14]: 16 to 32 µg/mL (≈ 42.4 to 84.8 µM)
- MIC [15]: > 32 µg/mL
- ΔTm [16]: 1.9 °C
- MIC [17]: > 32 µg/mL

SMILES: CN1CCN(c2cc(C(=O)O)c3nc(-c4ccc(O)cc4)[nH]c3c2)CC1
- MIC [1]: > 32 µg/mL
- MIC [4]: > 32 µg/mL
- Activity [6]: Active
- MIC [9]: > 32 µg/mL
- MIC [10]: > 32 µg/mL
- MIC [11]: > 32 µg/mL
- MIC [14]: > 32 µg/mL
- ΔTm [16]: 0 °C

SMILES: C#CCOCCCCCCOc1ccc(-c2nc3ccc(N4CCN(C)CC4)cc3[nH]2)cc1
- MIC [1]: 16 µg/mL (≈ 35.8 µM)
- MIC [2]: > 32 µg/mL
- MIC [3]: > 32 µg/mL
- MIC [4]: 16 to 32 µg/mL (≈ 35.8 to 71.7 µM)
- MIC [5]: > 32 µg/mL
- Activity [6]: Active
- MIC [7]: > 32 µg/mL
- MIC [8]: > 32 µg/mL
- MIC [9]: 16 µg/mL (≈ 35.8 µM)
- MIC [10]: 16 µg/mL (≈ 35.8 µM)
- MIC [11]: 16 to 32 µg/mL (≈ 35.8 to 71.7 µM)
- MIC [12]: > 32 µg/mL
- MIC [13]: > 32 µg/mL
- MIC [14]: 16 to 32 µg/mL (≈ 35.8 to 71.7 µM)
- MIC [15]: > 32 µg/mL
- ΔTm [16]: 1.4 °C
- MIC [17]: > 32 µg/mL

SMILES: CN1CCN(c2ccc3nc(-c4ccc(OCCCN)cc4)[nH]c3c2)CC1
- MIC [1]: > 32 µg/mL
- MIC [2]: > 32 µg/mL
- MIC [3]: > 32 µg/mL
- MIC [4]: > 32 µg/mL
- MIC [5]: > 32 µg/mL
- Activity [6]: Active
- MIC [7]: > 32 µg/mL
- MIC [8]: > 32 µg/mL
- MIC [9]: > 32 µg/mL
- MIC [10]: > 32 µg/mL
- MIC [11]: > 32 µg/mL
- MIC [12]: > 32 µg/mL
- MIC [13]: > 32 µg/mL
- MIC [14]: > 32 µg/mL
- MIC [15]: > 32 µg/mL
- ΔTm [16]: 3.3 °C
- MIC [17]: > 32 µg/mL

SMILES: C#CCOc1ccc(-c2nc3ccc(N4CCN(C)CC4)cc3[nH]2)cc1
- MIC [1]: 16 µg/mL (≈ 46.2 µM)
- MIC [2]: > 32 µg/mL
- MIC [3]: > 32 µg/mL
- MIC [4]: 16 to 32 µg/mL (≈ 46.2 to 92.4 µM)
- MIC [5]: > 32 µg/mL
- Activity [6]: Active
- MIC [7]: > 32 µg/mL
- MIC [8]: > 32 µg/mL
- MIC [9]: 16 µg/mL (≈ 46.2 µM)
- MIC [10]: 16 µg/mL (≈ 46.2 µM)
- MIC [11]: ≥ 32 µg/mL
- MIC [12]: > 32 µg/mL
- MIC [13]: > 32 µg/mL
- MIC [14]: 16 to 32 µg/mL (≈ 46.2 to 92.4 µM)
- MIC [15]: > 32 µg/mL
- ΔTm [16]: 2.6 °C
- MIC [17]: > 32 µg/mL

SMILES: C#CCCCCCCc1cn(CCOc2ccc(-c3nc4ccc(N5CCN(C)CC5)cc4[nH]3)cc2)nn1
- MIC [1]: 16 µg/mL (≈ 31.3 µM)
- MIC [3]: > 32 µg/mL
- MIC [4]: 16 to 32 µg/mL (≈ 31.3 to 62.5 µM)
- MIC [5]: > 32 µg/mL
- Activity [6]: Active
- MIC [7]: > 32 µg/mL
- MIC [8]: > 32 µg/mL
- MIC [9]: 16 µg/mL (≈ 31.3 µM)
- MIC [10]: 16 µg/mL (≈ 31.3 µM)
- MIC [11]: 16 to 32 µg/mL (≈ 31.3 to 62.5 µM)
- MIC [13]: > 32 µg/mL
- MIC [14]: 16 to 32 µg/mL (≈ 31.3 to 62.5 µM)
- MIC [15]: > 32 µg/mL
- ΔTm [16]: 0.5 °C
- MIC [17]: > 32 µg/mL
